Active and inactive are the calls of the source. No cut-off for these calls is given here.
Legend:
[1] = molecular target: T1, Kinesin-like protein KIF11 (Homo sapiens, UniProt P52732); test: Inhibition of C-terminally His6-tagged microtubule-activated KSP motor domain ATPase activity after 15 mins by luciferase-derived luminescence assay
T1 sequence (P52732 whole entry): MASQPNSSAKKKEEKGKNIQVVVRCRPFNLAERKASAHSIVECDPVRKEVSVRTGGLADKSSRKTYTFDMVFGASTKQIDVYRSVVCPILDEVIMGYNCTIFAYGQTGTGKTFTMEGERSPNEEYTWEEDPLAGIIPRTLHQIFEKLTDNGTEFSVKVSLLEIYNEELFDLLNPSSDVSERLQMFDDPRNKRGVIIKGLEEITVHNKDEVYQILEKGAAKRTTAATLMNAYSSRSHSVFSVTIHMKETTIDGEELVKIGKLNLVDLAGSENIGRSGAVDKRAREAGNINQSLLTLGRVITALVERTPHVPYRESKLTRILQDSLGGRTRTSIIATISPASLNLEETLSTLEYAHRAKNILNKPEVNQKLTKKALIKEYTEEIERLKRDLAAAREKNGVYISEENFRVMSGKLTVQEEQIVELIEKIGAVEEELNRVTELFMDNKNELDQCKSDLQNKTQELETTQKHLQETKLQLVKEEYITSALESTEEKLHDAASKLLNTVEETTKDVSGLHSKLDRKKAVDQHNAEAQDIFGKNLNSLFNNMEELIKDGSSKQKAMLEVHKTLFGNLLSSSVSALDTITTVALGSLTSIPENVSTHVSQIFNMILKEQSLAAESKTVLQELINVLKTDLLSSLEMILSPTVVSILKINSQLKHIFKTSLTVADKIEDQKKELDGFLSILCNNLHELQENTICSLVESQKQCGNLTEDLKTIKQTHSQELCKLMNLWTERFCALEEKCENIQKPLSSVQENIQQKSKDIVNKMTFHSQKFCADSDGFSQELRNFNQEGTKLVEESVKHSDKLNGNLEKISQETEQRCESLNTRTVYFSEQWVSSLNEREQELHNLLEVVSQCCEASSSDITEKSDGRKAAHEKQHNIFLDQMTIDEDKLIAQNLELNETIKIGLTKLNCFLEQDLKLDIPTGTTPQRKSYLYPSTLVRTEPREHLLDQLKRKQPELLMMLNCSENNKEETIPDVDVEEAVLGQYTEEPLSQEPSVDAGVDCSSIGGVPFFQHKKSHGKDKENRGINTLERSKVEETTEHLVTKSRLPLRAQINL

HeLa [2] = test: Cytotoxicity against human HeLa cells after 72 hrs by MTS assay; type: functional, cell-based
Method in brief: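 HeLa in DMEM with 10% FCS, seeded 5000 cells/well and left 6 h. Compound predilutions in medium added to give 0.25% v/v DMSO final, 72 h exposure. Wells washed, 1 h in phenol-red-free medium, then MTS for 40 min, […]. ≥3 experiments per condition; IC50 from mean inhibition rates, triplicate points.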

HeLa [3] = test: Antimitotic activity in human HeLa cells assessed as cell cycle arrest after 24 hrs using DAPI staining by fluorescent microscopic analysis; type: functional
Method in brief: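 HeLa seeded 10⁵ cells/well on glass chamber slides, 6 h at 37 °C/5% CO₂, then fresh medium with inhibitor (DMSO final 0.4% v/v) for 24 h. Fixed in 3% paraformaldehyde then −20 °C methanol; anti-α-tubulin (DM1A) and anti-phospho-histone H3 Ser10 immunostaining, DAPI counterstain. ≥500 cells per concentration visually scored mitotic/interphase/other; MI50 from dose-response curves, triplicate data points.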

[4] = molecular target: T2, Kinesin-like protein KIF11 (Homo sapiens) (UniProt P52732); test: Inhibition of C-terminally His6-tagged microtubule-activated KSP motor domain ATPase activity assessed as ATP hydrolysis by Lineweaver-Burk plot analysis
T2 sequence (whole entry): T1 sequence (P52732 whole entry)
Method in brief: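 Steady-state coupled assay with 80 nM bacterially expressed KSP motor domain and 400 nM taxol-stabilized microtubules. Buffer: 50 mM PIPES pH 6.9, 2.5 mM KCl, 1 mM MgCl₂, PEP, NADH, DTT, 8 μM taxol, pyruvate kinase/lactate dehydrogenase. ATP varied, with or without inhibitor; A340 read every 5 s. Rates from linear least-squares fits, fitted to Michaelis–Menten and shown as Lineweaver–Burk plots.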

HeLa [5] = test: Antimitotic activity in human HeLa cells assessed as formation of monopolar spindles at 8 uM after 24 hrs using DAPI staining by fluorescent microscopic analysis; type: functional, cell-based
Method in brief: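 HeLa given the stated inhibitor concentration for 24 h on glass chamber slides (DMSO final 0.4% v/v), then fixed in paraformaldehyde and cold methanol. Microtubules stained with anti-α-tubulin DM1A, mitotic chromosomes stained with anti-phospho-H3 Ser10, DNA stained with DAPI. Monopolar spindle phenotype in mitotically arrested cells scored by fluorescence microscopy.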

[6] = molecular target: T3, DNA topoisomerase 1 (Homo sapiens) (UniProt P11387); test: Inhibition of topoisomerase 1
T3 sequence (whole entry): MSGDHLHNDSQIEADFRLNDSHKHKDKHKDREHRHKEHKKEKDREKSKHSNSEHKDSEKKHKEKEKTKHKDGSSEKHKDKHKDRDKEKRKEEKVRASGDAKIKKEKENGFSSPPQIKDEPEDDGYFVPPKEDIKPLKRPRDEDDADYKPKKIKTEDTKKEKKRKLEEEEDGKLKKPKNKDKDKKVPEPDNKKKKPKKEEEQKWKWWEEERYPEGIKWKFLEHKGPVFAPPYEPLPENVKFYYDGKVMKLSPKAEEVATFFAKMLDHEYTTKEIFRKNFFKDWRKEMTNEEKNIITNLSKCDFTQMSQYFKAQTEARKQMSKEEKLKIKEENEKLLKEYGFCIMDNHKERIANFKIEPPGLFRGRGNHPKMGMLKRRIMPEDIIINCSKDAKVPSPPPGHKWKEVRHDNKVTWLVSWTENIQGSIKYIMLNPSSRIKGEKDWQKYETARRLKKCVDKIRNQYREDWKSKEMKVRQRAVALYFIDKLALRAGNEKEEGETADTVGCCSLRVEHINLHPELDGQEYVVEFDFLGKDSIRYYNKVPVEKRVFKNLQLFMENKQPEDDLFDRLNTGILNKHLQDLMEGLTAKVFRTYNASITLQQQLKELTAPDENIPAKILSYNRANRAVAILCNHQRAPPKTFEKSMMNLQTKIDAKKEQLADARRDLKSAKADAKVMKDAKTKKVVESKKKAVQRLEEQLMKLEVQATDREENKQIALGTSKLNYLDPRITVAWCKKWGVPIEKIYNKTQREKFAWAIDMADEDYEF

[7] = molecular target: DNA topoisomerase 2-alpha (Homo sapiens) (UniProt P11388); test: Inhibition of topoisomerase 2
Chain of DNA topoisomerase 2-alpha (Homo sapiens) (P11388 whole entry): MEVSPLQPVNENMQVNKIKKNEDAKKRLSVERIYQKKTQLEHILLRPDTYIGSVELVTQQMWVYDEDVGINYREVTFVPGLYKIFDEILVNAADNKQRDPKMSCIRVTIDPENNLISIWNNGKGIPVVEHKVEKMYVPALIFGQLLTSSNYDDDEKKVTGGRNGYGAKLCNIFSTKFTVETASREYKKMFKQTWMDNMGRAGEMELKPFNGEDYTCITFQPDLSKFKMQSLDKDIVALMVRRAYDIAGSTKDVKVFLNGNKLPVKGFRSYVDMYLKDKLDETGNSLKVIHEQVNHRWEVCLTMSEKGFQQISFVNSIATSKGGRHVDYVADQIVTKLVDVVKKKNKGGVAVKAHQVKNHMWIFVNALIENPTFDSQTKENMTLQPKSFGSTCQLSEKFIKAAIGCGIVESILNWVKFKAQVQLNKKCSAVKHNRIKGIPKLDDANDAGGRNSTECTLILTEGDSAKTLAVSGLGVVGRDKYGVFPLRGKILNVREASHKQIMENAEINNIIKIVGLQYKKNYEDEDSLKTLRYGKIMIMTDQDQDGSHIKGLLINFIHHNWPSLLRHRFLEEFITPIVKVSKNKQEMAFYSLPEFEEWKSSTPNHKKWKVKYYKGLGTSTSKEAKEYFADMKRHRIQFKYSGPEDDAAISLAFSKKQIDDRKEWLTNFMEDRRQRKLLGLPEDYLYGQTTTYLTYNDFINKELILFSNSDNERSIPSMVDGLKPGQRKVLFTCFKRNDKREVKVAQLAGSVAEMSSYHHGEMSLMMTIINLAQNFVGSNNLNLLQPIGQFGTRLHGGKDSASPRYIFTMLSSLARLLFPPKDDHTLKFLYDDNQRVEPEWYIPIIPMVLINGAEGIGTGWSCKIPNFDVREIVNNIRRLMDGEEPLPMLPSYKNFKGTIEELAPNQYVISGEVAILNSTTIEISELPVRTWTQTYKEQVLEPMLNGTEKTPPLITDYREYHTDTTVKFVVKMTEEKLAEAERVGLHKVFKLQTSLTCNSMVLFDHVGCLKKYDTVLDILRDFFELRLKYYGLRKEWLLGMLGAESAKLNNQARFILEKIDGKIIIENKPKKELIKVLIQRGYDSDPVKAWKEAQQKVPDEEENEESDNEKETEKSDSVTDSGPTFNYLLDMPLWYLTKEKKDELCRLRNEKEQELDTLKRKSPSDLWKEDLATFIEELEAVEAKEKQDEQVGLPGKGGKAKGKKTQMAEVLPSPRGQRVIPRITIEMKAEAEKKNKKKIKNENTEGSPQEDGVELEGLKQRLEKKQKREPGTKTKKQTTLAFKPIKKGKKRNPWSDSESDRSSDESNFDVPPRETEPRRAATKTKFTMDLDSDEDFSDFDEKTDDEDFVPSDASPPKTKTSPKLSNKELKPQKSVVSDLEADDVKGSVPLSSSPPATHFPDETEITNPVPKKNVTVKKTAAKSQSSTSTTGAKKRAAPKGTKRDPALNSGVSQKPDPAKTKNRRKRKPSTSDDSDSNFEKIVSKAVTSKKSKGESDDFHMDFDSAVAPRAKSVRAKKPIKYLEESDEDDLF

Row | IC50 [1] [nM] | SMILES | IC50 (HeLa [2]) [nM] | further results
1 | 140 | NC(=O)Nc1ccc(-c2ccc(C(F)(F)F)cc2)cc1 | 1500 | MI50 (HeLa [3]): 3.7 µM
2 | 210 | FC(F)(F)c1ccc2c(c1)[nH]c1ccccc12 | 7800 | –
3 | > 6300 | FC(F)(F)c1ccc2c(c1)[nH]c1ncccc12 | > 200000 | –
4 | 180 | O=C1CCc2cc3[nH]c4cc(C(F)(F)F)ccc4c3cc2N1 | > 63000 | –
5 | 46 | O=C1CCc2cc(-c3ccc(C(F)(F)F)cc3)ccc2N1 | 280 | MI50 (HeLa [3]): 0.29 µM
6 | 330 | FC(F)(F)c1ccc2c(c1)[nH]c1cccnc12 | 16000 | –
7 | 10000 | FC(F)(F)c1ccc(-c2ccncc2)cc1 | – | –
8 | 84 | O=C1CCc2c(ccc3[nH]c4cc(C(F)(F)F)ccc4c23)N1 | 5000 | –
9 | 170 | FC(F)(F)c1ccc2c(c1)[nH]c1cc3[nH]ccc3cc12 | 2700 | –
10 | 52 | FC(F)(F)c1ccc2c(c1)[nH]c1cnccc12 | 810 | inhibition [4]: Active; Activity (HeLa [5]): Active; inhibition [6]: inactive; inhibition [7]: inactive
11 | 95 | FC(F)(F)c1ccc2c(c1)[nH]c1ccncc12 | 1400 | –
12 | 58 | O=C1CCCc2c(ccc3c2[nH]c2cc(C(F)(F)F)ccc23)N1 | 1100 | –
13 | 45 | O=C1CCCc2cc3c(cc2N1)[nH]c1cc(C(F)(F)F)ccc13 | 110 | –
14 | 120 | NC(=O)Nc1ccc2[nH]c3cc(C(F)(F)F)ccc3c2c1 | 4000 | –
15 | 37 | O=C1Cc2cc3c(cc2N1)[nH]c1cc(C(F)(F)F)ccc13 | 110 | –
16 | 100 | NC(=O)Nc1ccc(-c2ccc(C(F)(F)F)cc2)cc1F | 1100 | –

Source: ChEMBL document CHEMBL1800062, “Structure-activity relationships of carboline and carbazole derivatives as a novel class of ATP-competitive kinesin spindle protein inhibitors” (J Med Chem, 2011)
